Experimental data reported in PubChem BioAssay AID743247 (Broad Institute, 2014).
Where “and” joins values, the source holds several entries; their conditions need not be identical. Equal entries are not always repeated. In all, about 350,000 compounds went through this assay and about 300 (0.086%) were called active. The entries come from a sample that favours actives as a whole. A number with no mark means an inactive call.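 How the source made its calls: active means mean inhibition across replicates of 30% or more, regardless of how many single replicates reach that level; inconclusive means mean under 30% yet at least half of replicates reach 30%; inactive means the rest.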

Experiment: inhibitors of fibronectin matrix deposition, primary screen, AH1F cells, Alexa488-fibronectin fluorescence, plate reader (AID 743247);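 further: positive control wells lacked labelled fibronectin entirely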
Settings: AH1F fibroblasts, overnight, at 12.6 µM, stronger effect = higher value
In short: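 Material: AH1F fibroblast monolayer depositing Alexa488-labelled fibronectin into matrix | Input: 10000 AH1F cells/well | Medium: DMEM plus 2% serum, read in PBS | Reagent: Alexa488-fibronectin, 24 nM final in well | Compound dosing: One dose per compound, pinned | Schedule: 1 h adhesion, overnight exposure | Measured by: Fluorescence at 485 nm excitation, 525 nm emission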

Compound | inhibition
N#C[C@H]1[C@H](c2ccccc2-c2ccc(F)cc2)[C@H](CO)N1C(=O)Cc1ccncc1 | -14.3%
CNC[C@H]1Oc2ccc(NC(=O)NC(C)C)cc2C(=O)N(C)C[C@@H]1C | -10.1%
Cc1cccc(S(=O)(=O)N2CC[C@@H]3[C@H]2c2cc(C#Cc4ccccc4F)ccc2N[C@@H]3CO)c1 | 15.8%
O=C(C1CCCCC1)N1CC(=O)N2[C@H](CO)[C@H](c3ccc(-c4ccccc4F)cc3)[C@H]2C1 | -7.64%
C[C@H](CO)N1C[C@H](C)[C@@H](CN(C)C(=O)C2CC2)Oc2ncc(C#CC(C)(C)O)cc2C1=O | -19.9%
CC(C)NC(=O)Nc1cccc2c1O[C@H](CN(C)Cc1ccc3c(c1)OCO3)[C@H](C)CN([C@H](C)CO)C2=O | 7.48%
CC(C)NC(=O)N(C)C[C@@H]1OCCCC[C@H](C)Oc2ccc(NC(=O)Nc3ccccc3)cc2C(=O)N([C@H](C)CO)C[C@@H]1C | 1.11%
C[C@H]1CCCCO[C@H](CN(C)C(=O)Nc2ccc(F)cc2)[C@@H](C)CN([C@@H](C)CO)C(=O)c2cc(NC(=O)CCC(F)(F)F)ccc2O1 | 7.35%
O=C(NC(=O)c1ccccc1)Nc1ccccc1O | -0.509%
CCCC(=O)Nc1ccc2c(c1)OC[C@H](C)N(CCc1ccccc1)C[C@H](C)[C@@H](OC)CN(C)C2=O | -9.33%
O=C(Nc1ccc(C(F)(F)F)cc1)N1[C@@H]2CNC[C@H]1C2c1ccc(-c2ccncc2)cc1 (some centres undefined) | -4.68% and -6.18%
CCCN1[C@H](CO)[C@H](c2ccc(C#CC3CCCCC3)cc2)[C@@H]1CNC(=O)C1CC1 | -11.7%
O=C(OCC(O)C(O)COC(=O)c1ccccc1)c1ccccc1 (centres undefined) | 2.45% (active)
C[C@@H]1CCCCO[C@H](CN(C)C(=O)CCCN(C)C)[C@@H](C)CN([C@@H](C)CO)C(=O)c2cc(NC(=O)c3ccncc3)ccc2O1 | -3.34%
CN(C)C(=O)c1ccc(-c2ccc([C@H]3[C@H](CO)N4C(=O)CN(C(=O)C5CCCC5)C[C@@H]34)cc2)cc1 | 0.201%
COc1cccc(C#Cc2ccc3c(c2)[C@@H]2[C@@H](CCN2S(=O)(=O)c2ccc(C)cc2)[C@@H](CO)N3)c1 | 2.44%
CS(=O)(=O)Nc1ccc2c(c1)[C@H]1C[C@@H](CC(=O)N3CCOCC3)O[C@@H](CO)[C@H]1O2 | -0.107%
C[C@@H]1CN([C@H](C)CO)C(=O)c2ccccc2-c2ccccc2CO[C@H]1CN(C)S(=O)(=O)c1ccsc1 | 1.86%
COC(=O)c1nc(NC(=O)c2ccccc2)n[nH]1 | 5.02%
